From ChEMBL document CHEMBL1125318, “4-substituted thiophene- and furan-2-sulfonamides as topical carbonic anhydrase inhibitors” (J Med Chem, 1992)
Several values for one entry are separate records, joined by “and”; a condition that tells them apart may be missing. Equal entries are not always repeated. Activity calls are given as the source filed them. The rule behind the calls is not given here.

Columns and labels:
[1] = Partition coefficient (logD7.4); assay type: physicochemical; conditions: octanol/water, pH 7.4
In short: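 Compound was equilibrated between 1-octanol and 0.1 ionic strength pH 7.4 phosphate buffer; each phase was quantified by UV spectrophotometry.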

[2] = Aqueous solubility (25 degree C); assay type: physicochemical; conditions: read-out: S
[3] = Ionization constant (pKa); assay type: physicochemical
In short: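 The half-neutralization point was found by titration with 0.5 N NaOH and 0.5 N HCl in 30% EtOH–H2O using a glass electrode.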

Carbonic anhydrase 2 [4] = target: T1, Carbonic anhydrase 2 (Homo sapiens, UniProt P00918); assay: Inhibition of human carbonic anhydrase II; conditions: read-out: I50
In short: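 CA II was affinity-purified from human erythrocytes. CO2 hydration was assayed by pH stat in 0.02 M Tris chloride, pH 8.6, at 2 °C with CO2–air (5:95) bubbled at 150 mL/min. The 0.025 N NaOH volume needed to hold pH 8.3 over 3 min was recorded, with inhibitor added before enzyme. I50 was read from semilog plots of % inhibition versus log concentration.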

Oryctolagus cuniculus [5] = assay: Ability to penetrate the albino rabbit eye and to inhibit the target enzyme in an homogenate of the iris-ciliary body at 1 hr postdosing, ex vivo when dosed in 0.5% aqueousi (hydroxymethyl) cellulose.; assay type: functional
In short: (§1)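 Albino rabbits received one 50 μL drop of test suspension topically; 1 h after dosing the iris-ciliary body was homogenized and its carbonic anhydrase activity measured ex vivo. Screening used 0.5%, with lower concentrations for some compounds. Reference suspensions were given as 0.1% in 0.5% aqueous (hydroxyethyl)cellulose.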

Oryctolagus cuniculus [6] = organism: Oryctolagus cuniculus; assay: Maximum Intraocular pressure reduction in alpha-CT rabbits at the dose (as a 50 microL drop of suspension in 0.5% aqueous cellulose); assay type: functional
In short: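 α-Chymotrypsinized rabbits received a 50 μL topical drop of test suspension. IOP was read before dosing and at 0.5, 1, 2, 3, 4 and 5 h after. The value is the maximum fall from the pre-dose reading. Parallel control groups got a drop of 0.5% aqueous (hydroxyethyl)cellulose.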

Carbonic anhydrase 2 [7] = target: T1, Carbonic anhydrase 2; assay: Compound was tested in vitro for binding affinity against human carbonic anhydrase II; (ki*10e-9)
In short: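 Fluorescence competition against dansylamide used purified human erythrocyte CA II (1×10^-7 M) and dansylamide (2×10^-6 M) in pH 7.4, 0.1 ionic strength phosphate buffer at 37 °C. Excitation was 280 nm and emission 460 nm, with stepwise addition of test compound in buffer.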

Oryctolagus cuniculus [8] = assay: Ability to penetrate the albino rabbit eye and to inhibit the target enzyme in an homogenate of the iris-ciliary body at 1 hr postdosing, ex vivo when dosed in 0.1% aqueousi (hydroxymethyl) cellulose.; assay type: functional; in short: as §1
[9] = Solubility (pH 7.4, 25 degree C); assay type: physicochemical; conditions: buffer, read-out: S
Oryctolagus cuniculus [10] = assay: Ability to penetrate the albino rabbit eye and to inhibit the target enzyme in an homogenate of the iris-ciliary body at 1 hr postdosing, ex vivo when dosed in 0.05% aqueousi (hydroxymethyl) cellulose.; assay type: functional; in short: as §1
[11] = Solubility measured in water; assay type: physicochemical; conditions: read-out: S
In short: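 Solubility was measured in water at 25 °C.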

[12] = Solubility measured pH 7.4 at 25 degree C; assay type: physicochemical; conditions: buffer, read-out: S

Row | Structure (SMILES) | IC50 (Carbonic anhydrase 2 [4]) | Inhibition (Oryctolagus cuniculus [5]) | Inhibition (Oryctolagus cuniculus [8]) | also measured
1 | CCC(C)NCc1cccc(S(=O)(=O)c2csc(S(N)(=O)=O)c2)c1.Cl (centres undefined) | 26 nM | 72% | – | logD [1]: 0.477; solubility [2]: 20000 µg/mL; pKa [3]: 9.05; Max IOP reduction (Oryctolagus cuniculus [6]): -2.3 mmHg
2 | CCN(CC)Cc1cc(S(=O)(=O)c2csc(S(N)(=O)=O)c2)ccc1O.Cl | 9 nM | 71% | – | –
3 | CC(C)(C)NCc1ccc(S(=O)(=O)c2csc(S(N)(=O)=O)c2)cc1.Cl | 36 nM | 61% | – | logD [1]: -0.143; solubility [2]: 4500 µg/mL; pKa [3]: 9.3
4 | NS(=O)(=O)c1cc(S(=O)(=O)c2cccc(O)c2)cs1 | 2.1 nM | 86% | – | –
5 | CN(C)Cc1cc(C(=O)c2csc(S(N)(=O)=O)c2)ccc1O.Cl | 6.4 nM | 59% | – | Ki (Carbonic anhydrase 2 [7]): 34.4 nM
6 | CC(C)CNCc1cccc(C(=O)c2csc(S(N)(=O)=O)c2)c1.Cl | 13 nM | 68% | – | Ki (Carbonic anhydrase 2 [7]): 14.5 nM
7 | Cl.NS(=O)(=O)c1cc(S(=O)(=O)c2ccccc2CNCc2ccccn2)cs1 | 15 nM | 88% | 88% | Max IOP reduction (Oryctolagus cuniculus [6]): -6.5 mmHg
8 | CC(C)CNCc1ccc(C(=O)c2csc(S(N)(=O)=O)c2)cc1.Cl | 4.8 nM | 87% | 77% | Max IOP reduction (Oryctolagus cuniculus [6]): inactive
9 | CCCCNCc1ccc(C(=O)c2csc(S(N)(=O)=O)c2)cc1.Cl | 12 nM | 95% | 68% | logD [1]: 0.568; solubility [2]: 2400 µg/mL; pKa [3]: 9.32; solubility [9]: 460 µg/mL
10 | CC(C)CNCc1cccc(S(=O)(=O)c2csc(S(N)(=O)=O)c2)c1.Cl | 12 nM | 84% | – | –
11 | NS(=O)(=O)c1cc(S(=O)(=O)c2ccc(O)cc2)cs1 | 5 nM | 82% | – | pKa [3]: 9.2; Ki (Carbonic anhydrase 2 [7]): 8 nM
12 | COc1ccc(C(=O)c2coc(S(N)(=O)=O)c2)cc1 | 2 nM | 67% | 13% | –
13 | Cc1ccc(S(=O)(=O)c2csc(S(N)(=O)=O)c2)cc1 | 3.2 nM | 86% | – | –
14 | Cl.NS(=O)(=O)c1cc(C(=O)c2ccc(CNCc3ccccc3)cc2)cs1 | 2.4 nM | 81% | – | –
15 | CC(C)NCc1cccc(S(=O)(=O)c2csc(S(N)(=O)=O)c2)c1.Cl | 22 nM | 71% | – | –
16 | Cl.NS(=O)(=O)c1cc(C(=O)c2cccc(CN3CCOCC3)c2)cs1 | 5 nM | 90% | – | logD [1]: 1.11; solubility [2]: 4800 µg/mL; pKa [3]: 9.03; Ki (Carbonic anhydrase 2 [7]): 10.8 nM
17 | Cl.NS(=O)(=O)c1cc(S(=O)(=O)c2ccc(CNCc3ccccn3)cc2)cs1 | 8 nM | 92% | 75% | –
18 | Cc1ccc(S(=O)(=O)c2coc(S(N)(=O)=O)c2)cc1 | 4.2 nM | 96% | 36% | –
19 | CN(C)Cc1cc(S(=O)(=O)c2csc(S(N)(=O)=O)c2)ccc1O.Cl | 9 nM | 57% | 40% | –
20 | NS(=O)(=O)c1cc(C(=O)c2ccc(O)cc2)cs1 | 2.5 nM | 83% | – | –
21 | CC(C)CNCc1ccc(S(=O)(=O)c2csc(S(N)(=O)=O)c2)cc1O | 14 nM | – | – | –

Row | Structure (SMILES) | IC50 (Carbonic anhydrase 2 [4]) | Inhibition (Oryctolagus cuniculus [5]) | Inhibition (Oryctolagus cuniculus [8]) | also measured
22 | CC(C)CNCc1ccccc1S(=O)(=O)c1csc(S(N)(=O)=O)c1.Cl | 18 nM | 62% | 47% | Ki (Carbonic anhydrase 2 [7]): 21.1 nM
23 | CCN(CC)Cc1cc(C(=O)c2csc(S(N)(=O)=O)c2)ccc1O.Cl | 7 nM | 55% | 54% | Ki (Carbonic anhydrase 2 [7]): 18.6 nM
24 | CCN(CC)Cc1ccc(S(=O)(=O)c2csc(S(N)(=O)=O)c2)cc1O.Cl | 16 nM | 84% | – | –
25 | COc1ccc(S(=O)(=O)c2csc(S(N)(=O)=O)c2)cc1 | 45 nM | 68% | – | pKa [3]: 8.78
26 | CC(C)CCNCc1cccc(C(=O)c2csc(S(N)(=O)=O)c2)c1.Cl | 9 nM | 82% | – | –
27 | CN1CCN(Cc2ccc(S(=O)(=O)c3csc(S(N)(=O)=O)c3)cc2)CC1.Cl | 11 nM | 92% | 90% | logD [1]: 0.38; solubility [2]: > 43000 µg/mL; pKa [3]: 9.25; Inhibition (Oryctolagus cuniculus [10]): 29%; solubility [9]: > 56000 µg/mL
28 | CCN(CC)Cc1cc(S(=O)(=O)c2coc(S(N)(=O)=O)c2)ccc1O.Cl | 10 nM | 82% | 58% | Ki (Carbonic anhydrase 2 [7]): 4 nM
29 | Cl.NS(=O)(=O)c1cc(C(=O)c2ccc(CN3CCOCC3)cc2)cs1 | 3.7 nM | 73% | – | logD [1]: 1.18; solubility [11]: 12100 µg/mL; pKa [3]: 9.28; Ki (Carbonic anhydrase 2 [7]): 3.32 nM; Max IOP reduction (Oryctolagus cuniculus [6]): -2.2 mmHg; solubility [9]: 70 µg/mL
30 | CN1CCN(Cc2ccc(C(=O)c3csc(S(N)(=O)=O)c3)cc2)CC1.Cl | 4 nM | 90% | – | logD [1]: 0.362; solubility [11]: 5000 µg/mL; solubility [12]: 2000 µg/mL; pKa [3]: 9.32
31 | COc1ccc(S(=O)(=O)c2coc(S(N)(=O)=O)c2)cc1 | 2.5 nM | 68% and 97% | 95% | logD [1]: 1.17; pKa [3]: 6.32
32 | CN1CCN(Cc2ccccc2S(=O)(=O)c2csc(S(N)(=O)=O)c2)CC1.Cl | 23 nM | 77% | 65% | logD [1]: 1.13; solubility [2]: > 64000 µg/mL; pKa [3]: 8.8; Max IOP reduction (Oryctolagus cuniculus [6]): -2.7 mmHg
33 | Cc1ccc(C(=O)c2csc(S(N)(=O)=O)c2)cc1 | 2 nM | 26% | – | –
34 | CC(C)CN(C)Cc1cc(C(=O)c2csc(S(N)(=O)=O)c2)ccc1O.Cl | 9 nM | 58% | – | –
35 | Cl.NS(=O)(=O)c1cc(S(=O)(=O)c2ccc(CN3CCOCC3)cc2)cs1 | 7.6 nM | 83% | – | logD [1]: 0.978; pKa [3]: 8.84; Ki (Carbonic anhydrase 2 [7]): 1.43 nM; solubility [9]: 850 µg/mL
36 | CC(C)CN(C)Cc1cc(S(=O)(=O)c2csc(S(N)(=O)=O)c2)ccc1O.Cl | 5 nM | 90% | 26% | –
37 | COc1ccc(C(=O)c2csc(S(N)(=O)=O)c2)cc1 | 3.2 nM | 31% | – | –
38 | CN(C)Cc1cc(S(=O)(=O)c2coc(S(N)(=O)=O)c2)ccc1O.Cl | 7 nM | 81% | 78% | Ki (Carbonic anhydrase 2 [7]): 2.34 nM and 4.9 nM
39 | CC(C)CNCc1ccc(S(=O)(=O)c2csc(S(N)(=O)=O)c2)cc1.Cl | 13 nM | 87% | 63% | Ki (Carbonic anhydrase 2 [7]): 6.5 nM
40 | NS(=O)(=O)c1cc(S(=O)(=O)c2ccc(O)cc2)co1 | 4.2 nM | 54% | 100% | –
41 | CNCc1ccc(C(=O)c2csc(S(N)(=O)=O)c2)cc1.Cl | 4.5 nM | 67% | 13% | –
42 | CCCCNCc1ccc(S(=O)(=O)c2csc(S(N)(=O)=O)c2)cc1.Cl | 29 nM | 87% | 48% | –
